Assay results as given in ChEMBL document CHEMBL3259717, “Synthetic calanolides with bactericidal activity against replicating and nonreplicating Mycobacterium tuberculosis” (J Med Chem, 2014).
In brackets after ≈: the same amount, converted by molar mass.

How the values were obtained:
[1] = tested on: Mycobacterium tuberculosis; assay: Antibacterial activity against replicating form of Mycobacterium tuberculosis MC2 6220 assessed as growth inhibition after 7 days by high-throughput screening assay; format: functional; details: MC2 6220, 168 h
Outline: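 Attenuated Mtb mc26220 ΔpanCDΔlysA in 7H9 with glycerol, tyloxapol, OADC, casein amino acids, 240 μg/mL L-lysine, 24 μg/mL pantothenate. Mid-log cells diluted to OD580 0.01 in 384-well plates, compound in DMSO, 7 days at 37 °C, 20% O2, 5% CO2. OD580 read; MIC90 = 90% growth inhibition vs DMSO.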

[2] = tested on: Mycobacterium tuberculosis; assay: Antibacterial activity against non-replicating form of Mycobacterium tuberculosis MC2 6220 assessed as growth inhibition after 3 days by high-throughput screening assay; format: functional; details: MC2 6220, 72 h
Outline: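 Log-phase mc26220 washed in PBS/tyloxapol, resuspended in Sauton's-based NR medium (butyrate, 0.5 mM NaNO2, pH 5.0) at OD580 0.1. Compound exposure 3 days at 37 °C, 1% O2, 5% CO2. Then R medium added (5-fold dilution), 7 days outgrowth at 20% O2. OD580 read; MIC90 = 90% inhibition vs DMSO.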

[3] = Cytotoxicity against human HepG2 cells assessed as decrease in ATP signal after 2 days by CellTiter-Glo assay; format: cell-based; details: read-out: LD50
Outline: (§1)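 HepG2 in DMEM with 10% FBS, pyruvate, glutamine, HEPES and nonessential amino acids, seeded 3000 cells/well in 384-well plates. Compound for 2 days at 1% final DMSO. ATP read by CellTiter-Glo luminescence. LD50 = 50% drop in ATP signal vs DMSO. SI = LD50/MIC90 against replicating Mtb.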

[4] = Selectivity index, ratio of LD50 for human HepG2 cells to MIC90 for replicating form of Mycobacterium tuberculosis mc'2 6220; format: toxicity, cell-based; details: read-out: Selectivity Index; outline: as §1

SMILES | MIC90 [1] | MIC90 [2] | CC50 at 48 h [3] | selectivity ratio [4]
O=C(OCCOc1cc2c(c3oc(=O)c4c(c13)CCCC4)[C@H](O)[C@@H]([N+](=O)[O-])O2)c1cnccn1 (racemic) | < 1 µg/mL | < 1 µg/mL | 0.4 µg/mL (≈ 0.852 µM) | > 0.3
CCCc1cc(=O)oc2cc(N3CCN(C(=O)C(C)CC)CC3)c3c(c12)OC(C)(C)C=C3 (stereo not drawn) | > 22 µg/mL | > 22 µg/mL | 22 µg/mL (≈ 50.2 µM) | < 1
CC1(C)C=Cc2c(c3c(CN4CCOCC4)cc(=O)oc3c3cc([N+](=O)[O-])oc23)O1 | < 0.2 µg/mL | < 0.2 µg/mL | 1 µg/mL (≈ 2.42 µM) | > 5
Cc1c(F)c(=O)oc2c1c1c(c3oc([N+](=O)[O-])cc32)C=CC(C)(C)O1 | < 0.1 µg/mL | 0.2 µg/mL (≈ 0.579 µM) | > 50 µg/mL | > 510
CCCc1cc(=O)oc2c1c(OC)cc1oc([N+](=O)[O-])cc12 | < 0.2 µg/mL | < 0.2 µg/mL | 0.3 µg/mL (≈ 0.989 µM) | > 2
CC1(C)CCc2c3c(c4oc(=O)c5c(c4c2O1)CCC5)[C@H](O)[C@@H]([N+](=O)[O-])O3 | 0.2 µg/mL (≈ 0.536 µM) | 0.4 µg/mL (≈ 1.07 µM) | 25 µg/mL (≈ 67 µM) | 128
O=[N+]([O-])C1Cc2ccccc2O1 (stereo not drawn) | 0.4 µg/mL (≈ 2.42 µM) | 0.4 µg/mL (≈ 2.42 µM) | 3 µg/mL (≈ 18.2 µM) | 6
CCCc1cc(=O)oc2cc(OCCN3CCCC3)c3c(c12)OC(C)(C)C=C3 | 19 µg/mL (≈ 49.5 µM) | > 19 µg/mL | 19 µg/mL (≈ 49.5 µM) | 1
CCCc1cc(=O)oc2c1c(OCCN1CCOCC1)cc1oc([N+](=O)[O-])c(C(C)C)c12 | > 22 µg/mL | > 22 µg/mL | 22 µg/mL (≈ 49.5 µM) | < 1
O=[N+]([O-])c1cc2ccccc2o1 | 0.2 µg/mL (≈ 1.23 µM) | > 100 µg/mL | 3 µg/mL (≈ 18.4 µM) | 16
CC1(C)CCc2c3c(c4oc(=O)c5c(c4c2O1)CCCC5)[C@H](O)[C@@H]([N+](=O)[O-])O3 | 0.4 µg/mL (≈ 1.03 µM) | 0.8 µg/mL (≈ 2.07 µM) | 25 µg/mL (≈ 64.5 µM) | 64
CCCc1cc(=O)oc2c1c(OCCN1CCOCC1)cc1[nH]c([N+](=O)[O-])cc12 | > 50 µg/mL | > 50 µg/mL | 25 µg/mL (≈ 62.3 µM) | < 0.5
CCCc1cc(=O)oc2cc(N3CCNCC3)c3c(c12)OC(C)(C)C=C3.O=C(O)C(F)(F)F | 23 µg/mL | > 23 µg/mL | 12 µg/mL | 0.5
O=c1oc2c3c(cc(OCCN4CCOCC4)c2c2c1CCCC2)O[C@H]([N+](=O)[O-])[C@H]3O (racemic) | < 1 µg/mL | < 1 µg/mL | 0.4 µg/mL (≈ 0.925 µM) | > 0.3
Cc1c(F)c(=O)oc2c3c(c4c(c12)OC(C)(C)CC4)O[C@H]([N+](=O)[O-])[C@H]3O (relative stereo) | < 0.1 µg/mL | < 0.1 µg/mL | 13 µg/mL (≈ 35.6 µM) | > 128
CCCc1cc(=O)oc2cc(N3CCN(C(=O)Nc4ccc(OC(F)(F)F)cc4)CC3)c3c(c12)OC(C)(C)C=C3 | > 28 µg/mL | > 28 µg/mL | > 28 µg/mL | –
CCCc1cc(=O)oc2cc(N3CCN(C(=O)Nc4ccccc4Oc4ccccc4)CC3)c3c(c12)OC(C)(C)C=C3 | > 28 µg/mL | > 28 µg/mL | > 28 µg/mL | –
CCCc1cc(=O)oc2cc(N3CCN(C(=O)Nc4ccc(OC)cc4)CC3)c3c(c12)OC(C)(C)C=C3 | > 25 µg/mL | > 25 µg/mL | > 25 µg/mL | –
CCCc1cc(=O)oc2cc(N3CCN(C(=O)NC4CCCCC4)CC3)c3c(c12)OC(C)(C)C=C3 | > 24 µg/mL | > 24 µg/mL | > 24 µg/mL | –
CCCc1cc(=O)oc2cc(N3CCN(C(=O)NCc4ccccc4)CC3)c3c(c12)OC(C)(C)C=C3 | > 24 µg/mL | > 24 µg/mL | > 24 µg/mL | –
CCCc1cc(=O)oc2cc(C#Cc3ccccn3)c3c(c12)OC(C)(C)C=C3 | > 19 µg/mL | > 19 µg/mL | > 19 µg/mL | –
